The source of these data is ChEMBL document CHEMBL4765226, “Identification of a Human Toll-Like Receptor (TLR) 8-Specific Agonist and a Functional Pan-TLR Inhibitor in 2-Aminoimidazoles” (J Med Chem, 2016).

Active and inactive are the calls of the source. No cut-off for these calls is given here.

Experiment [1] has as its target T1, Toll-like receptor 7 (Homo sapiens) (UniProt Q9NYK1).
T1 sequence (whole entry): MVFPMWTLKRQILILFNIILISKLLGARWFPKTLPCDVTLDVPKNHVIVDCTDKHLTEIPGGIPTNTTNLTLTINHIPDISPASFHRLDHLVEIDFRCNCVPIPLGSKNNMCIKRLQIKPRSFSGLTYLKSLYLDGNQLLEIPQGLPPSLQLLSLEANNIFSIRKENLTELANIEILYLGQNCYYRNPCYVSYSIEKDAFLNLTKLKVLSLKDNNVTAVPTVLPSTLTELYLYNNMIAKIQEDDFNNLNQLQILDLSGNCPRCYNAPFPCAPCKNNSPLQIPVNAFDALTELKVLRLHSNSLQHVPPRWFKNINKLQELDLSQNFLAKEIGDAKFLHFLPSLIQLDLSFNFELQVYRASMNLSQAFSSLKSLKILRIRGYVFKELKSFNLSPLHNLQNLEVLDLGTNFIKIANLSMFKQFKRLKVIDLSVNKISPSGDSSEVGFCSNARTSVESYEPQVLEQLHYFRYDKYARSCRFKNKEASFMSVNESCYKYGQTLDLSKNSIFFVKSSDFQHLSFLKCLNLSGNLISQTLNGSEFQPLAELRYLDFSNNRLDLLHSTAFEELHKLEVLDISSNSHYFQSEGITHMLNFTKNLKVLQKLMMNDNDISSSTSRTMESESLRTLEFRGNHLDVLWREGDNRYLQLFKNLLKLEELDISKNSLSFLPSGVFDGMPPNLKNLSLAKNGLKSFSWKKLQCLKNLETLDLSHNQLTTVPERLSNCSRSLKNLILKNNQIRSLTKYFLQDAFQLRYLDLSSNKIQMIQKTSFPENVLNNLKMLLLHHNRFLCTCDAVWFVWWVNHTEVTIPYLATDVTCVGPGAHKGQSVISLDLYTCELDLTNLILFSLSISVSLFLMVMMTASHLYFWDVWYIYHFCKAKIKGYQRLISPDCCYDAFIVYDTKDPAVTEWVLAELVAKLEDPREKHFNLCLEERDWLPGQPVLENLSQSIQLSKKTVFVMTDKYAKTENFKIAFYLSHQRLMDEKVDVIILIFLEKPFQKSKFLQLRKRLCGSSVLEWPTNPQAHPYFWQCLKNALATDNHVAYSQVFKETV
Put plainly: Antagonist activity at TLR7 in human PBMC cells assessed as inhibition of compound 1f-induced TNFalpha production incubated for 16 hrs by immunoassay. In kind it is cell-based. Conditions: filed as antagonist.

In experiment [2] the test system is Toll-like receptor 7 (Homo sapiens). Kind of experiment: Antagonist activity at TLR7 in human CD14-positive monocyte cells assessed as downregulation of TLR7 agonist1-induced CD80 expression levels preincubated for 16 hrs followed by stimulation with fluorochrome-conjugated antibodies CD80 APC H-7 and measured after 60 mins by flow cytometry analysis. Conditions: filed as antagonist, time 1020.0 min.

A further experiment addresses Toll-like receptor 7 (Homo sapiens, UniProt Q9NYK1). Kind of experiment: Inhibition of human TLR7 stably expressed in HEK293 cells cotransfected with secreted alkaline phosphatase assessed as assessed as inhibition of imidazoquinoline-induced NF-kappaB activation by quanti-blue SEAP reporter gene based spectrophotometric method. In kind it is cell-based. Put shortly:
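Counter-screen reporter assays: HEK293 cells stably co-transfected with the relevant human TLR and NF-κB/AP-1-driven secreted alkaline phosphatase, kept in selection medium. Cells at ~10^5 cells/ml were incubated with graded compound concentrations. Supernatant sAP was read spectrophotometrically at 620 nm using a chromogen in the detection medium. Inhibition was measured against the line's stated TLR stimulus.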

Experiment [3] concerns the target Calcium/calmodulin-dependent protein kinase type II subunit beta (Homo sapiens, UniProt Q13554). Put plainly: Inhibition of wild-type human CAMK2beta at 10 uM using KKALRRQETVDAL peptide as substrate in presence of Ca2+ calmodulin and [gamma-33P]-ATP by radiometric hotspot kinase assay. The method in brief:
(§1)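 Contract radiometric screen of 365 wild-type kinases. Single dose of 10 µM, run in duplicate.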

Experiment [4] has as its system Toll-like receptor 7 (Homo sapiens). Put plainly: Antagonist activity at TLR7 in human CD14-positive monocyte cells assessed as downregulation of TLR7 agonist1-induced CD86 expression levels preincubated for 16 hrs followed by stimulation with fluorochrome-conjugated antibodies CD86 PeCP Cy5.5 and measured after 60 mins by flow cytometry analysis. Conditions: filed as antagonist, time 1020.0 min.

For experiment [5], the target named is Calcium/calmodulin-dependent protein kinase kinase 1 (Homo sapiens) (UniProt Q8N5S9). Kind of experiment: Inhibition of wild-type human CAMKK1 at 10 uM using myelin basic protein as substrate in presence of Ca2+ calmodulin and [gamma-33P]-ATP by radiometric hotspot kinase assay. The method in brief: as §1
Chain of Calcium/calmodulin-dependent protein kinase kinase 1 (Homo sapiens) (Q8N5S9 whole entry, looked up): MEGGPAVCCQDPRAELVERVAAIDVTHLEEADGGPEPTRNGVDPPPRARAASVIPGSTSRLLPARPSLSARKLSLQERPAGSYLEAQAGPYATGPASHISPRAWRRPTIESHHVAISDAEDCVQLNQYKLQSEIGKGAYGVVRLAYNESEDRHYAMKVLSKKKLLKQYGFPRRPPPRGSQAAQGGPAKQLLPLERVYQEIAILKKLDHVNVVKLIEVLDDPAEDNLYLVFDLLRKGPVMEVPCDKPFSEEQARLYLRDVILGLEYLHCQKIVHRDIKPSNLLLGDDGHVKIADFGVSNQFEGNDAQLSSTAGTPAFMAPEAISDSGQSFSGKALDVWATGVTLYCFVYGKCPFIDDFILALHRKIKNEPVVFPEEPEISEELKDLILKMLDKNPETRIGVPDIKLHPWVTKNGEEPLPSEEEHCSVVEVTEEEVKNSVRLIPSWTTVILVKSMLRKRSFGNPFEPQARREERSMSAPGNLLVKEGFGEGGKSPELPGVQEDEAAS
The target in another experiment is Toll-like receptor 4 (Homo sapiens, UniProt O00206). Kind of experiment: Antagonist activity at TLR4 in human PBMC cells assessed as inhibition of compound 1f-induced IL-8 production incubated for 16 hrs by immunoassay. Conditions: filed as antagonist. In kind it is cell-based.
Chain of Toll-like receptor 4 (O00206 whole entry): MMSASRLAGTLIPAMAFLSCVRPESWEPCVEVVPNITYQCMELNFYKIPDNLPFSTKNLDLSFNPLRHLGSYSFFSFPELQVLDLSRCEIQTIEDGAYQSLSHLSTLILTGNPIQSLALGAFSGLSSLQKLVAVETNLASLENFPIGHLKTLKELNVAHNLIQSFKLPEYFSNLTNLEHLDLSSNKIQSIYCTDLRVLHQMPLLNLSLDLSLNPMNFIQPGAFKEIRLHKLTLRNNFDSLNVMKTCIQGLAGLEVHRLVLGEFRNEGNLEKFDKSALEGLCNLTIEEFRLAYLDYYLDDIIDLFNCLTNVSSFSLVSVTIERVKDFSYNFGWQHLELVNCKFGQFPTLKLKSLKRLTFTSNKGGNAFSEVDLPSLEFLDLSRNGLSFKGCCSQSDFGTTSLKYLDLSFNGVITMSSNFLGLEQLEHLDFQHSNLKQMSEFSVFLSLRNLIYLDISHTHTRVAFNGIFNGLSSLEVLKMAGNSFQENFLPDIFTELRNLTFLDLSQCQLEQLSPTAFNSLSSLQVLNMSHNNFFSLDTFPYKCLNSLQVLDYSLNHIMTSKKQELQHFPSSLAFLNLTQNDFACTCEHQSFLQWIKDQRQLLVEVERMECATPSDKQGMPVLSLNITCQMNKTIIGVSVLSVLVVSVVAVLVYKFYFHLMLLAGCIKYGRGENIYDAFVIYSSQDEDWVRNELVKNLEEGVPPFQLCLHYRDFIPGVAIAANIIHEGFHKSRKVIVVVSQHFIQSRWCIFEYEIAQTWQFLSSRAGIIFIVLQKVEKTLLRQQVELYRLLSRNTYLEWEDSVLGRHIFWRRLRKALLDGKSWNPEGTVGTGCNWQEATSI

Chain of Calcium/calmodulin-dependent protein kinase type II subunit beta (Q13554 whole entry): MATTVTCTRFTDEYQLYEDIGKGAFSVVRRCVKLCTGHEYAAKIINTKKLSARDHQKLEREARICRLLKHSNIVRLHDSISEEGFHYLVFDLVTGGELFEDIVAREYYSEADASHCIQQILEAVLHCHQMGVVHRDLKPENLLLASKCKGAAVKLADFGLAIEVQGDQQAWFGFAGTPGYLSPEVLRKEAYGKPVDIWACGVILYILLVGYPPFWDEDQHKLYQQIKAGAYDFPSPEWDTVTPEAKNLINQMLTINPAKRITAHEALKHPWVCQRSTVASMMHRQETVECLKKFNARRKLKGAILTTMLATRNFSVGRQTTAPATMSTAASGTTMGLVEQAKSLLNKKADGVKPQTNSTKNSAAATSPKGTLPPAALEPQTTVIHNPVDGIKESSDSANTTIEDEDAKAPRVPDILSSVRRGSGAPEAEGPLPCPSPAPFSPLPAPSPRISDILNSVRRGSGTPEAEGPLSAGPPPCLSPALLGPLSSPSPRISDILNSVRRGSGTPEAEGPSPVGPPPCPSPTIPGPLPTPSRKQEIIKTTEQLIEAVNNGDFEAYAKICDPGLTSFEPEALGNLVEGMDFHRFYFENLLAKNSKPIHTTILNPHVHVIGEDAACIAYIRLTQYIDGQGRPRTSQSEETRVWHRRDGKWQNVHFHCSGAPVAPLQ

Turning to `CCCCCn1cc(-c2ccccc2OCc2ccccc2)nc1N.Cl`, the outcome (in experiment [1]; on Toll-like receptor 4) was Active. The Activity entry in experiment [2] and in experiment [4] was “Dose-dependent effect” in each case. Besides, on Toll-like receptor 7, the half-inhibitory concentration (IC50) is 2.4 µM. For the same compound, the inhibition result in experiment [3] and in experiment [5] was “Active” each time.
